Assay results from different studies.
Each line is one published result; the experiments were not run side by side.
Target: Mitogen-activated protein kinase kinase kinase 7 (MAP3K7, Homo sapiens, UniProt O43318)
Sequence (O43318 1-606, as in one of the studies): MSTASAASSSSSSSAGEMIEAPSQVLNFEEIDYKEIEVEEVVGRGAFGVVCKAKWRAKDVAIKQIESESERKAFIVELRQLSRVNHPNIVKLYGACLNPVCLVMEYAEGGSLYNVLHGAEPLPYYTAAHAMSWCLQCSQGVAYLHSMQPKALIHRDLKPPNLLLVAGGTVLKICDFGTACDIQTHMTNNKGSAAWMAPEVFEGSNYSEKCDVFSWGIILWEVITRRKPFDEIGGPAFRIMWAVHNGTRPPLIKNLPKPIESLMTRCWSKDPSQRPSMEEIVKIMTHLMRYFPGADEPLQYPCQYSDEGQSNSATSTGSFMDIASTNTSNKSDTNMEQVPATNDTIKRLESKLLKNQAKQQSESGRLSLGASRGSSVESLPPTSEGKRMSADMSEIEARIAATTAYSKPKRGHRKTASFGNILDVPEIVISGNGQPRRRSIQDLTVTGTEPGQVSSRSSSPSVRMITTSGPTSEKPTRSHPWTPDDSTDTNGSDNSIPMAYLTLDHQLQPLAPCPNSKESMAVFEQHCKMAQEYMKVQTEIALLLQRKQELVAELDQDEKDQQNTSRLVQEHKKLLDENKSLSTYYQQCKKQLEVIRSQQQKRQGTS

`O=C(c1ccc(Nc2ncc(Cl)c(-c3cc4ccccc4s3)n2)cc1)N1CCC(N2CCCC2)CC1` gave a remaining binding of 3.6% (binding; competition with immobilised ligand; 1 µM).
`CC1CCCN1c1nccc(-c2cnn3ncccc23)n1` (stereo not shown) gave a remaining binding of 100% (binding; 1 µM).
With `O=C(NCc1ncc(C(F)(F)F)cc1Cl)c1ccc2c(c1)C1(CCS(=O)(=O)CC1)[C@H](C1CC1)N2S(=O)(=O)c1ccc(F)cc1` the remaining binding was 80% (cell-free assay; competition with immobilised ligand; 1 µM).
For `C[C@@H]1CCN(c2nccc(-c3cnn4ncccc34)n2)C1`, the remaining binding was 81% (binding; 1 µM).
`Cc1cc(NC(=O)c2cccc(S(F)(F)(F)(F)F)c2)cc(-n2ccn3nc(-c4cccnc4)cc23)c1` has a remaining binding of 100% (cell-free assay; competition with immobilised ligand; 1 µM).
`C=CC(=O)N1CCC(C(=O)NCC(=O)N2CCN(c3nc(-c4cnc(N)nc4C(F)F)nc(N4CCOCC4)n3)CC2)CC1` gave a remaining binding of 100% (binding; competition with immobilised ligand; 1 µM).
`COc1cc(-c2cn(C3CCc4ccccc4N(CC(F)(F)F)C3=O)nn2)ccc1-n1ccc(C)n1` (stereo not shown) has a remaining binding of 86% (cell-free assay; competition with immobilised ligand; 1 µM).
`CN(CCCC(F)(F)F)c1nccc(-c2cnn3ncccc23)n1` has a remaining binding of 85% (binding; 1 µM).
With `COc1ncc2cc3ccccc3nc2c1C#N` the remaining binding was 92% (cell-free assay; competition with immobilised ligand; 5 µM).
`O=C(Nc1c[nH]nc1C(=O)NC1CCNCC1)c1cc(F)cc(F)c1` has a remaining binding of 83% (binding; competition with immobilised ligand; 1 µM).
For `Cc1noc([C@H]2C[C@@H](c3ccc(C(F)(F)F)cc3)CN(C(=O)N3CCS(=O)(=O)C3)C2)n1`, the remaining binding was 100% (cell-free assay; competition with immobilised ligand; 1 µM).
The remaining binding of `C[C@@H](c1ccc(-n2cnc3c(N)ncnc32)cc1)N1CCc2nn(C)c(Cc3ccccc3)c2C1=O` is reported as 32% (binding; competition with immobilised ligand; 0.1 µM).
With `CN(C)c1nccc(-c2cnn3ncccc23)n1` the remaining binding was 97% (binding; 1 µM).
`O=C(NCCCN1CCOCC1)c1ccc(Nc2nccc(-c3cc4ccccc4s3)n2)cc1` gave a remaining binding of 31% (binding; competition with immobilised ligand; 1 µM).
For `NS(=O)(=O)c1cc(NC(=O)Cc2ccccc2)ccc1Oc1cccc(Cl)c1`, the remaining binding was 75% (cell-free assay; competition with immobilised ligand; 1 µM).
`COc1cnc(Nc2cccc(S(N)(=O)=O)c2)nc1N1CCN(c2ccccc2)C(=O)C1` has a remaining binding of 74% (binding; competition with immobilised ligand; 1 µM).
With `N[C@H]1CCN(c2nccc(-c3cnn4ncccc34)n2)C1` the remaining binding was 100% (binding; 1 µM).
With `NS(=O)(=O)c1cc(NC(=O)C2(c3ccccc3Cl)CC2)ccc1Oc1cccc(Cl)c1` the remaining binding was 98% (cell-free assay; competition with immobilised ligand; 1 µM).
`CN(C)c1nccc(-c2cnc3ncccn23)n1` gave a remaining binding of 36% (binding; 1 µM).
For `Nc1ncc2c(n1)-c1c([nH]c3ccc(C#CC4CC4)cc13)CCCC2`, the remaining binding was 89% (binding; competition with immobilised ligand; 1 µM).
The remaining binding of `c1cnn2ncc(-c3ccnc(N4CCC45COC5)n3)c2c1` is reported as 51% (binding; 1 µM).
`Cc1cnc(Nc2ccc(C(=O)N3CCC(N4CCCC4)CC3)cc2)nc1-c1cc2ccccc2s1` gave a remaining binding of 7.3% (binding; competition with immobilised ligand; 1 µM).
